How the values were obtained:
Bos taurus [1] = species: Bos taurus; experiment: Inhibition of bovine chymotrypsin assessed as residual activity at 5 uM relative to control
Procedure, shortened: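 Residual chymotrypsin activity is measured with the inhibitor present at a single concentration (5). Assays are run in duplicate, and activity is expressed relative to an uninhibited control.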

[2] = target: Procathepsin L (Homo sapiens) (UniProt P07711); experiment: Inhibition of human cathepsin L using Z-Phe-ArgpNA as substrate assessed as residual activity at 50 uM by spectrophotometric analysis relative to control
Procedure, shortened: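 Residual human cathepsin L activity is determined in duplicate with the inhibitor at a single concentration (50). Activity is expressed relative to an uninhibited control.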

[3] = target: Acetylcholinesterase (Electrophorus electricus) (UniProt O42275); experiment: Inhibition of electric eel AChE assessed as residual activity at 10 uM relative to control
Procedure, shortened: (§1)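 Residual enzyme activity is determined in duplicate experiments in the presence of the inhibitor at a single concentration (10). Activity is expressed relative to an uninhibited control.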

[4] = target: T1, Neutrophil elastase (Homo sapiens) (UniProt P08246); experiment: Inhibition of human leukocyte elastase assessed as residual activity at 10 uM relative to control
T1 sequence (whole entry): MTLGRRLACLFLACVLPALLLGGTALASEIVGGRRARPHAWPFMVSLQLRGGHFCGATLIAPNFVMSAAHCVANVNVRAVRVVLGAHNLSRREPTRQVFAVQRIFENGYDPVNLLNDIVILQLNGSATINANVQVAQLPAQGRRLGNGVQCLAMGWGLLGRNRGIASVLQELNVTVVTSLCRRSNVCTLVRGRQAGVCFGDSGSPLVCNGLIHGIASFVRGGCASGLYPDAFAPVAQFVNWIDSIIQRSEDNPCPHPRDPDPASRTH
Procedure, shortened: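 Residual enzyme activity measured in duplicate at one inhibitor concentration; more than 90% residual activity scored as no inhibition.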

[5] = Inhibition of bovine trypsin Suc-Ala-Ala-Pro-Arg-para-nitroanilide as substrate after 10 mins; parameters: species or system Bos taurus
Prothrombin [6] = target: T2, Prothrombin (Homo sapiens, UniProt P00734); experiment: Inhibition of human thrombin using H-D-Phe-L-Pip-Arg-para-nitroanilide as substrate after 5 mins
[7] = Inhibition of porcine cholesterol esterase using para-nitrophenyl butyrate as substrate preincubated for 5 mins by spectrophotometric analysis; parameters: species or system Sus scrofa
Procedure, shortened: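 CEase assay on the porcine enzyme with para-nitrophenyl butyrate in 100 mM sodium phosphate and 100 mM NaCl, at 25 °C, read at 405 nm. Final: 6 mM sodium taurocholate, 3% acetonitrile, 3% DMSO, 10 ng/mL CEase. 5 min preincubation before enzyme start. Duplicates at five inhibitor concentrations; IC50 fitted by non-linear regression to v = v0/(1+[I]/IC50).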

Prothrombin [8] = target: T2, Prothrombin; experiment: Inhibition of human thrombin using H-D-Phe-L-Pip-Arg-para-nitroanilide as substrate assessed as residual activity at 10 uM after 5 mins relative to control; procedure, shortened: as §1
Neutrophil elastase = target: T3, Neutrophil elastase (Homo sapiens, UniProt P08246); experiment: Inhibition of human leukocyte elastase
T3 sequence (P08246 whole entry): T1 sequence (whole entry)

Bos taurus [9] = species: Bos taurus; experiment: Inhibition of bovine trypsin Suc-Ala-Ala-Pro-Arg-para-nitroanilide as substrate assessed as residual activity at 10 uM after 10 mins relative to control; procedure, shortened: as §1
Sus scrofa = species: Sus scrofa; experiment: Inhibition of porcine cholesterol esterase using para-nitrophenyl butyrate as substrate assessed as residual activity at 25 uM preincubated for 5 mins by spectrophotometric analysis relative to control
Procedure, shortened: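 Porcine CEase read spectrophotometrically at 405 nm, 25 °C, with para-nitrophenyl butyrate. Buffer: 100 mM sodium phosphate, 100 mM NaCl. Final concentrations: 6 mM sodium taurocholate, 3% acetonitrile, 3% DMSO, 10 ng/mL enzyme. Inhibitor and substrate mixed and held 5 min, then enzyme added to start. Residual activity taken from duplicates at one inhibitor concentration.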

Acetylcholinesterase = Acetylcholinesterase (Electrophorus electricus, UniProt O42275); experiment: Inhibition of electric eel AChE
[10] = Inhibition of bovine chymotrypsin; parameters: species or system Bos taurus
[11] = Uncompetitive inhibition of porcine cholesterol esterase using para-nitrophenyl butyrate as substrate by Lineweaver-Burk plot analysis; parameters: species or system Sus scrofa
[12] = Competitive inhibition of porcine cholesterol esterase using para-nitrophenyl butyrate as substrate by Lineweaver-Burk plot analysis; parameters: species or system Sus scrofa

Procathepsin L (Homo sapiens), sequence (P07711 114-333 limits assumed): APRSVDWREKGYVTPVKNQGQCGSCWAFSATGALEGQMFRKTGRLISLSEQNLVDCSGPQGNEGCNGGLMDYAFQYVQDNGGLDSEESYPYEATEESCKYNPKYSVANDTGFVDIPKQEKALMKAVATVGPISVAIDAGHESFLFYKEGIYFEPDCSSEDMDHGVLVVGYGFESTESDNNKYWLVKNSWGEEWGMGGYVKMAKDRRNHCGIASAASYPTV
Acetylcholinesterase (Electrophorus electricus), sequence (O42275 24-633 limits assumed): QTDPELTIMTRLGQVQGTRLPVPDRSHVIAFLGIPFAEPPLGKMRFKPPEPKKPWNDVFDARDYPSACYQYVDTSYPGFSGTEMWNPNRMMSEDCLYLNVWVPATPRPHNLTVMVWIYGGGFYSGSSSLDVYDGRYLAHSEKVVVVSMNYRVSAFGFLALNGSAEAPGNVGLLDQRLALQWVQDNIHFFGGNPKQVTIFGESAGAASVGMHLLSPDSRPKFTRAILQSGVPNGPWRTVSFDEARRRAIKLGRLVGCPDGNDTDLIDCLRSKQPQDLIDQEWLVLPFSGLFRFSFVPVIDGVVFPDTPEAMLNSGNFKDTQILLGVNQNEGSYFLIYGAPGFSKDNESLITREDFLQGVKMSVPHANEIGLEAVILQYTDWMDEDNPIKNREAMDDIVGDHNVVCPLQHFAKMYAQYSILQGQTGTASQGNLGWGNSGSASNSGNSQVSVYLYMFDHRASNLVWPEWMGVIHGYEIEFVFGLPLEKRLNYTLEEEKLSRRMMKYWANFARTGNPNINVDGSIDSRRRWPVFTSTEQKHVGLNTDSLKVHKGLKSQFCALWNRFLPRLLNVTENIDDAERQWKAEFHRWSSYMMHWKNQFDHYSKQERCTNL
Acetylcholinesterase, sequence (O42275 whole entry): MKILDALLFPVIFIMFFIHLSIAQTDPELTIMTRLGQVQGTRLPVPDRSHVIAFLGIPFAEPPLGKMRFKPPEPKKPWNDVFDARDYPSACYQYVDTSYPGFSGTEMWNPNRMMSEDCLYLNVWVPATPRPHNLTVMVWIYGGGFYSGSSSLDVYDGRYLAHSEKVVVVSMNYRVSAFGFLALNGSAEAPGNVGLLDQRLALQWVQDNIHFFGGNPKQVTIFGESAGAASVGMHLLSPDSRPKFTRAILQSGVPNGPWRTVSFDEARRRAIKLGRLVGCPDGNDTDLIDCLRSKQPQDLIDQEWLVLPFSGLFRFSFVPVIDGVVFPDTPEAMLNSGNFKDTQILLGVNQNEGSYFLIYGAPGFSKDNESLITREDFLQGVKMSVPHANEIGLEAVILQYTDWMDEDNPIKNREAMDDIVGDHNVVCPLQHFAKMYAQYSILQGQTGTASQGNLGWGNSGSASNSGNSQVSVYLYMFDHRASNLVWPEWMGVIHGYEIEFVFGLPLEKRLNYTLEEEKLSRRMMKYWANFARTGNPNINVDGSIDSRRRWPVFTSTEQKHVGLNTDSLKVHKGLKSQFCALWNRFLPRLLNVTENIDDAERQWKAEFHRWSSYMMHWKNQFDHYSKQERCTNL

Row | Structure (SMILES) | Activity (Bos taurus [1]) | Activity [2] | Activity [3] | Activity [4] | IC50 [5] | IC50 (Prothrombin [6]) | IC50 [7] | Activity (Prothrombin [8]) | IC50 (Neutrophil elastase) | Activity (Bos taurus [9]) | Activity (Sus scrofa) | IC50 (Acetylcholinesterase) | IC50 [10] | Ki [11] | Ki [12]
1 | Oc1ccc(-c2cc(-c3ccccc3)c3cc(Cl)ccc3n2)cc1 | > 90% | > 90% | > 90% | > 90% | ≥ 51 µM | ≥ 30 µM | ≥ 20 µM | – | – | – | – | – | – | – | –
2 | Clc1ccc2nc(-c3cccc(Br)c3)cc(-c3ccccc3)c2c1 | > 90% | > 90% | > 90% | – | ≥ 51 µM | – | ≥ 20 µM | > 90% | ≥ 28 µM | – | – | – | – | – | –
3 | COc1ccc(-c2cc(-c3ccccc3)c3cc(Cl)ccc3n2)cc1 | > 90% | > 90% | > 90% | – | – | ≥ 30 µM | ≥ 20 µM | – | ≥ 28 µM | > 90% | – | – | – | – | –
4 | COc1ccc(-c2cc(-c3ccccc3)c3cc([N+](=O)[O-])ccc3n2)cc1 | > 90% | > 90% | – | > 90% | – | ≥ 30 µM | ≥ 20 µM | – | – | > 90% | > 90% | ≥ 37 µM | – | – | –
5 | Clc1ccc2nc(-c3c[nH]c4ccccc34)cc(-c3ccccc3)c2c1 | > 90% | > 90% | – | – | – | ≥ 30 µM | 1.33 µM | – | 4.22 µM | > 90% | – | ≥ 37 µM | – | – | –
6 | Cc1ccc(-c2cc(-c3ccccc3)c3cc([N+](=O)[O-])ccc3n2)cc1 | > 90% | > 90% | > 90% | – | – | ≥ 30 µM | ≥ 20 µM | – | ≥ 28 µM | > 90% | – | – | – | – | –
7 | O=[N+]([O-])c1ccc2nc(-c3cccc(Br)c3)cc(-c3ccccc3)c2c1 | > 90% | > 90% | > 90% | – | – | – | ≥ 20 µM | > 90% | ≥ 28 µM | > 90% | – | – | – | – | –
8 | O=[N+]([O-])c1ccc2nc(-c3ccc(O)cc3)cc(-c3ccccc3)c2c1 | > 90% | > 90% | > 90% | – | – | ≥ 30 µM | ≥ 20 µM | – | 2.91 µM | > 90% | – | – | – | – | –
9 | Clc1ccc2nc(-c3ccccc3)cc(-c3ccccc3)c2c1 | > 90% | > 90% | > 90% | – | – | – | ≥ 20 µM | > 90% | ≥ 28 µM | > 90% | – | – | – | – | –
10 | Cc1ccc(-c2cc(-c3ccccc3)c3cc(Cl)ccc3n2)cc1 | > 90% | > 90% | > 90% | – | ≥ 51 µM | – | ≥ 20 µM | > 90% | ≥ 28 µM | – | – | – | – | – | –
11 | O=[N+]([O-])c1ccc2nc(-c3c[nH]c4ccccc34)cc(-c3ccccc3)c2c1 | – | > 90% | – | – | – | ≥ 30 µM | 1.98 µM | – | 0.63 µM | > 90% | – | 22.9 µM | ≥ 30 µM | 7 µM | 0.66 µM
12 | O=[N+]([O-])c1ccc2nc(-c3ccccc3)cc(-c3ccccc3)c2c1 | > 90% | > 90% | – | > 90% | ≥ 51 µM | – | ≥ 20 µM | > 90% | – | – | – | ≥ 37 µM | – | – | –
